ChEMBL document CHEMBL1145542, “Discovery of a new class of potent, selective, and orally bioavailable CRTH2 (DP2) receptor antagonists for the treatment of allergic inflammatory diseases” (J Med Chem, 2008)

Columns and labels:
[1] = Tmax in rat at 1 mg/kg, iv; type: ADME, organism-based; design: dose 1 mg/kg, route intravenous; conditions: in vivo
Method in brief: (§1)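 Male Sprague–Dawley or Janvier rats, three per route, dosed by oral gavage or iv bolus. Serial blood drawn through an indwelling carotid catheter up to 24 h post dose. Plasma pooled by time point, analysed by LC-MS/MS; non-compartmental analysis.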

[2] = target: T1, Prostaglandin D2 receptor 2 (Homo sapiens, UniProt Q9Y5Y4); test: Displacement of [3H]PGD2 from human CRTH2 receptor expressed in CHO cells; type: cell-based
T1 sequence (Q9Y5Y4 whole entry): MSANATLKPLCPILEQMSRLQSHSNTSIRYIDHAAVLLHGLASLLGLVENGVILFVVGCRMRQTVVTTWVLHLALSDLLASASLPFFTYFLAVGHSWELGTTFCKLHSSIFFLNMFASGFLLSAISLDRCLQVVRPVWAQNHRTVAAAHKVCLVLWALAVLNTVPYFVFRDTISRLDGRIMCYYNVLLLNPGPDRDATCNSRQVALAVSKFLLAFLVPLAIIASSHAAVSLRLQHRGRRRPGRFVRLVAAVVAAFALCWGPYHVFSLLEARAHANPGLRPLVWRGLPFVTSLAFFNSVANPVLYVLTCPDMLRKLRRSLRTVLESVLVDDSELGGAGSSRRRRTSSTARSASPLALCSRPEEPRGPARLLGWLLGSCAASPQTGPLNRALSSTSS
Method in brief: (§2)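 Scintillation proximity competition assay: 2–5 µg human or mouse CRTH2 membranes (nitrogen-cavitation, differential centrifugation) with WGA-SPA beads and 1.5 nM [3H]PGD2 in 10 mM HEPES/KOH pH 7.4, 10 mM MnCl2, protease inhibitors, 1% Me2SO, 90 min shaking at room temperature. Nonspecific binding with 1 µM PGD2. Ki by Cheng–Prusoff, mean of ≥3 independent experiments.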

[3] = AUC (0 to last t) in Beagle dog at 1 mg/kg, po; type: ADME, organism-based, Canis lupus familiaris; design: time 0 - last, dose 1 mg/kg, route oral; conditions: plasma
Method in brief: (§3)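 Three male beagle dogs, crossover design; 1 mg/kg given as a solution, iv bolus and oral gavage. Serial blood sampled up to 48 h post dose. Individual plasma samples analysed by LC-MS/MS; PK parameters derived by non-compartmental analysis.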

[4] = Intrinsic clearance per mg of protein in human liver microsomes at 3 uM; type: ADME, Microsome
Method in brief: (§4)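 Rat or human liver microsomes (0.5 mg/mL final) in 0.1 M phosphate pH 7.4 with 3 µM compound (1% DMSO), preincubated at 37 °C, started with 1 mM NADPH. Quenched with cold acetonitrile at 0, 15, 30, 45 min; LC/MS-MS of compound disappearance gives intrinsic clearance.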

[5] = AUC (0 to last t) in Beagle dog at 1 mg/kg, iv; type: ADME, organism-based, Canis lupus familiaris; design: time 0 - last, dose 1 mg/kg, route intravenous; conditions: plasma; method in brief: as §3
[6] = Inhibition of prostanoid EP3 receptor
[7] = Oral bioavailability in Beagle dog at 1 mg/kg; type: ADME, organism-based, Canis lupus familiaris; conditions: in vivo; method in brief: as §3
[8] = Cmax in rat at 1 mg/kg, iv; type: ADME, organism-based; design: dose 1 mg/kg, route intravenous; conditions: in vivo; method in brief: as §1
[9] = Inhibition of prostanoid EP4 receptor
[10] = target: Prostaglandin E2 receptor EP2 subtype (Homo sapiens, UniProt P43116); test: Inhibition of prostanoid EP2 receptor
Prostaglandin E2 receptor EP2 subtype, sequence (P43116 whole entry): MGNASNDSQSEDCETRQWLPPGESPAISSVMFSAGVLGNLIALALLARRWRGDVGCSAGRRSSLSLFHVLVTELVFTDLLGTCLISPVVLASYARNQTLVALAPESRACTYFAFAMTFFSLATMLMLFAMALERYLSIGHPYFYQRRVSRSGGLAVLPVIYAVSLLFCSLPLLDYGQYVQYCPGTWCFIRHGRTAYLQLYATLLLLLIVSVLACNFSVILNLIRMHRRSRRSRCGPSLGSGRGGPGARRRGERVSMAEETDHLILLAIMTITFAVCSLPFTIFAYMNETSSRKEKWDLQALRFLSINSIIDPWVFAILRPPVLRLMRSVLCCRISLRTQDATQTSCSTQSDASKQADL

[11] = Half life in rat at 5 mg/kg, po; type: ADME, organism-based; design: dose 5 mg/kg, route oral; conditions: in vivo; method in brief: as §1
[12] = Apparent permeability across human Caco-2 cell membrane at 10 uM; type: ADME, cell-based
Method in brief: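 Caco-2 monolayers grown 21 days on Transwell filters; TEER above 800 ohm·cm² required. 10 µM test compound in HBSS added apically (A to B) or basolaterally (B to A), 2 h at 37 °C. Both compartments sampled, analysed by LC/MS-MS.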

[13] = Tmax in rat at 5 mg/kg, po; type: ADME, organism-based; design: dose 5 mg/kg, route oral; conditions: in vivo; method in brief: as §1
[14] = Clearance in rat at 1 mg/kg, iv; type: ADME, organism-based; design: dose 1 mg/kg, route intravenous; conditions: in vivo; method in brief: as §1
[15] = Half life in Beagle dog at 1 mg/kg, iv; type: ADME, organism-based, Canis lupus familiaris; design: dose 1 mg/kg, route intravenous; conditions: in vivo; method in brief: as §3
[16] = Cmax in rat at 5 mg/kg, po; type: ADME, organism-based; design: dose 5 mg/kg, route oral; conditions: in vivo; method in brief: as §1
[17] = Cmax in Beagle dog at 1 mg/kg, po; conditions: in vivo
[18] = Tmax in Beagle dog at 1 mg/kg, iv; type: ADME, organism-based, Canis lupus familiaris; design: dose 1 mg/kg, route intravenous; conditions: in vivo; method in brief: as §3
[19] = target: T2, Prostaglandin D2 receptor 2 (Mus musculus, UniProt Q9Z2J6); test: Displacement of [3H]PGD2 from mouse CRTH2 receptor expressed in HEK293 cells; type: cell-based; method in brief: as §2
T2 sequence (Q9Z2J6 whole entry): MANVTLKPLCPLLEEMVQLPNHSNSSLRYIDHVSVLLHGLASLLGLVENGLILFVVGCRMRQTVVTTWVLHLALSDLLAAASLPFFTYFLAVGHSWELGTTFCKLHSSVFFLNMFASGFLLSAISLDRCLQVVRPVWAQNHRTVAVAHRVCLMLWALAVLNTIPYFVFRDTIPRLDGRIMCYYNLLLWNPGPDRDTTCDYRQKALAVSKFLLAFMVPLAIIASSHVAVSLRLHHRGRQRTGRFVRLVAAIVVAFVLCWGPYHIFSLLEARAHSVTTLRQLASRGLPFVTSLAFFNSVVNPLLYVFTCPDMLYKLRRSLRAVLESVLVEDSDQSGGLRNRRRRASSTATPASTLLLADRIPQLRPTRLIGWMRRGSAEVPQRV

[20] = Half life in Beagle dog at 1 mg/kg, po; conditions: in vivo
[21] = Half life in rat at 1 mg/kg, iv; type: ADME, organism-based; design: dose 1 mg/kg, route intravenous; conditions: in vivo; method in brief: as §1
[22] = AUC (0 to last t) in rat at 5 mg/kg, po; type: ADME, organism-based; design: time 0 - last, dose 5 mg/kg, route oral; conditions: plasma; method in brief: as §1
[23] = Cmax in Beagle dog at 1 mg/kg, iv; type: ADME, organism-based, Canis lupus familiaris; design: dose 1 mg/kg, route intravenous; conditions: in vivo; method in brief: as §3
[24] = Clearance in Beagle dog at 1 mg/kg, iv; type: ADME, organism-based, Canis lupus familiaris; design: dose 1 mg/kg, route intravenous; conditions: in vivo; method in brief: as §3
[25] = Inhibition of prostanoid FP receptor
[26] = Lipophilicity, log D of the compound; type: physicochemical; conditions: octanol/water
[27] = Intrinsic clearance per mg of protein in rat liver microsomes at 3 uM; type: ADME, Microsome; method in brief: as §4
[28] = Volume of distribution at steady state in rat at 1 mg/kg, iv; type: ADME, organism-based; design: dose 1 mg/kg, route intravenous; conditions: in vivo, read-out: Vdss; method in brief: as §1
[29] = Oral bioavailability in rat at 5 mg/kg; type: ADME, organism-based; conditions: in vivo; method in brief: as §1
[30] = target: T3, Prostaglandin D2 receptor (Homo sapiens, UniProt Q13258); test: Inhibition of prostaglandin D2 receptor
T3 sequence (Q13258 whole entry): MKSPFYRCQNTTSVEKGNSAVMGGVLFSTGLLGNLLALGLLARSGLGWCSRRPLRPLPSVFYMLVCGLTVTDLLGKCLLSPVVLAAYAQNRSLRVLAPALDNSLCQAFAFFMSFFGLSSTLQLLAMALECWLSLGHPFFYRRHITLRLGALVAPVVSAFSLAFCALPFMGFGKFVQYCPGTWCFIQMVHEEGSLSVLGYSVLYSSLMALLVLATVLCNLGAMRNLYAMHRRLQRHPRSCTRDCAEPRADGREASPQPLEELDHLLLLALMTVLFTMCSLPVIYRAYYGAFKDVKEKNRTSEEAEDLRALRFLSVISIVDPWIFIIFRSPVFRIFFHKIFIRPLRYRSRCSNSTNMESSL

[31] = AUC (0 to last t) in rat at 1 mg/kg, iv; type: ADME, organism-based; design: time 0 - last, dose 1 mg/kg, route intravenous; conditions: plasma; method in brief: as §1
[32] = Tmax in Beagle dog at 1 mg/kg, po; conditions: in vivo
[33] = Volume of distribution at steady state in Beagle dog at 1 mg/kg, iv; type: ADME, organism-based, Canis lupus familiaris; design: dose 1 mg/kg, route intravenous; conditions: in vivo, read-out: Vdss; method in brief: as §3

O=C(O)CN1C(=O)[C@@]2(CC(=O)N(Cc3ccccc3F)C2=O)c2cc(Cl)ccc21
Tmax [1]: 0 h | Ki [2]: 0.023 µM | AUC(0-t) [3]: 2.35 µg·h/mL | microsomal CLint at 3 µM [4]: 15 µL/min/mg | AUC(0-t) [5]: 2.02 µg·h/mL | IC50 [6]: > 30 µM | bioavailability [7]: 120% | Cmax [8]: 1.99 µg/mL | IC50 [9]: > 30 µM | IC50 [10]: > 30 µM | half-life [11]: 4.2 h | Papp at 10 µM [12]: 24 nm/s | Tmax [13]: 0.5 h | clearance [14]: 0.8 L/h/kg | half-life [15]: 7 h | Cmax [16]: 0.297 µg/mL | Cmax [17]: 0.503 µg/mL | Tmax [18]: 0 h | Ki [19]: 0.022 µM | half-life [20]: 3 h | half-life [21]: 1 h | AUC(0-t) [22]: 2.48 µg·h/mL | Cmax [23]: 2.57 µg/mL | clearance [24]: 0.5 L/h/kg | IC50 [25]: > 30 µM | logD [26]: -1 | microsomal CLint at 3 µM [27]: 23 µL/min/mg | Vd [28]: 0.9 L/kg | bioavailability [29]: 40% | IC50 [30]: > 30 µM | AUC(0-t) [31]: 1.25 µg·h/mL | Tmax [32]: 2 h | Vd [33]: 2 L/kg
